Compound activity as filed in PubChem BioAssay.
Measles CPE: protection of cells from measles virus; AID 841; hit rate 1.5% among 140,000; protection (pct of control), % at 4 µM; Measles virus-infected cells, CPE protection, absorbance; in the data active = protection mostly above about 24%, no sharp cut-off; inactive = mostly below about 26%
Yeast life ext: extends the lifespan of yeast; S. cerevisiae growth with nicotinamide, OD615; deaD strain in restrictive glucose medium; AID 775; inhibition of the nicotinamide effect, % at 10 µM; hit rate 0.68% among 130,000;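 active = inhibition above a set limit, placed 3 SD over the median of all compounds, cut at about 26% in these data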;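 also: 0% = nicotinamide-treated wells and 100% = cells grown without nicotinamide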
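Buffer or medium: CSMM-D glucose medium, restrictive; test system: modified budding yeast, DeaD strain; compound: single dose 10 µM compound, 0.25% DMSO; schedule: culture preincubation 4 h, compound exposure 48 h, both 30 °C; detection: optical density (absorbance) at 615 nm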
WT yeast gro inh: growth inhibition of WT yeast, mitochondrial fusion screen; mitochondrial fusion phenotypic screen, WT strain; AID 1362; inhibition, % at 10 µM; hit rate 2.1% among 190,000; in the data active = inhibition above about 58%; tested in S. cerevisiae
Yeast growth inh: yeast BB579 growth reduction in restrictive medium; inhibition, % at 10 µM; hit rate 0.51% among 140,000; S. cerevisiae BB579 growth, OD615, 48 h;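 active = inhibition above a set limit, 3 SD over the mean compound inhibition, cut at about 44% in these data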
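Material: Saccharomyces cerevisiae DeaD strain BB579, replicative lifespan model yeast; buffer or medium: CSMM-D restrictive synthetic medium containing dextrose (glucose); compound: 10 µM single dose, DMSO 0.25%; timing: 48 h compound exposure at 30 °C after 4 h preincubation; signal: turbidity as optical density at 615 nm; benchmarks: positive control amphotericin B 10 µg/mL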
hDAT+cocaine: human DAT dopamine uptake with cocaine, either direction. hit rate 1.3% among 110,000. Q01959. B-score at 10 µM. LLC-PK1 hDAT cells, [14C]-dopamine uptake with cocaine IC80; actives deviate in either direction;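 active = Z score or B-score, a plate-position-corrected score, falls beyond the plate's 99.7% confidence bounds, in either direction; inactive = both scores lie inside the 99.7% bounds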;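 also: scored against the spread of the other compound wells on the same plate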
Target sequence (Q01959 whole entry, looked up): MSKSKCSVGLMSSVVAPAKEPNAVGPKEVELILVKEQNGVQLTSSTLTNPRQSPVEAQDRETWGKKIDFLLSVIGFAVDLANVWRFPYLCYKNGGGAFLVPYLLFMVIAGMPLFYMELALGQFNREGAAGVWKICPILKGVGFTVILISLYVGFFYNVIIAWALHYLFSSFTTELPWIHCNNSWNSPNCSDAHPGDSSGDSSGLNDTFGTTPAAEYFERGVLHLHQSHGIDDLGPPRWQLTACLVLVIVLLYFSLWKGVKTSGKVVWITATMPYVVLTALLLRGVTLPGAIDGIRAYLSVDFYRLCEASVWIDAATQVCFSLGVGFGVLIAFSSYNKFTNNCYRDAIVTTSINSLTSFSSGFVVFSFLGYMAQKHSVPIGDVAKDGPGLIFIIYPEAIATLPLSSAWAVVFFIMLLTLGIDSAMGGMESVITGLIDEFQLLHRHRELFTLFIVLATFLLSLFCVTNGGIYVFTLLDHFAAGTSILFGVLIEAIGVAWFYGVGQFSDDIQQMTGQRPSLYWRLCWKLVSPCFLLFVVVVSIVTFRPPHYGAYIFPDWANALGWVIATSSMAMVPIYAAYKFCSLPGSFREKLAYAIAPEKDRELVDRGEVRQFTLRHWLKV
RAM network inh: inhibitors of the yeast RAM network; S. cerevisiae dse1pr::URA3 reporter, 5-FOA growth OD615, 2 d; analog-sensitive cbk1-as2 kinase mutant strain; inhibition, % at 50 µM; hit rate 1.8% among 190,000; AID 868;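 active = inhibition above a set limit, 3 SD over mean compound inhibition, cut at about 8.4% in these data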;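 also: 0% = DMSO-only wells with no growth and 100% = 10 µM 1-NA-PP1 full growth; inhibition rescues growth on 5-FOA so higher OD means more RAM inhibition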
Numbers without * were called inactive; x = no result given. Sampled rows, rich in hits. Any-hit rate of the full collection: about 6.1%.

SMILES | Measles CPE | Yeast life ext | WT yeast gro inh | Yeast growth inh | hDAT+cocaine | RAM network inh
COC(=O)c1ccccc1NC(=O)c1ccc(COc2ccc(C)c(C)c2)o1 | 0 | -23 | 17 | -26 | 0.76 | 10*
O=C1CCC(=O)N1CCC(c1ccc(F)cc1)c1ccco1 (stereo not given) | 13 | -8 | 18 | -44 | -0.39 | 0
Cc1nn(Cc2ccccc2)c(Cl)c1C(=O)OCc1nnc(-c2ccc(Cl)cc2)o1 | 3 | -7 | 34 | -28 | 2.6* | 8.6*
O=C(CN1CCN(C(c2ccccc2)c2ccccc2)CC1)NC(=O)NCc1ccco1 | 14 | -29 | 4 | -64 | 0.096 | 2
Cc1nonc1OCCNC(=O)C12CC3CC(CC(C3)C1)C2 | 20 | 11 | 8 | -26 | 0.26 | 0
Nc1cc(=O)nc(SCC(=O)NCc2ccccc2)n1CCc1ccccc1 | 5 | -5 | -9 | -23 | -5.1* | 1
Cc1cccc(COCCN2CCN(S(=O)(=O)c3ccccc3)CCC2=O)c1 | x | x | x | x | 0.63 | x
C/C(CC(=O)Nc1ccc(Cl)c(C(F)(F)F)c1)=N\NC(=O)c1cc2ccccc2cc1O | 32 | -6 | 21 | -22 | x | 1
N/C(Cc1ccc(Cl)cc1)=N\OC(=O)c1ccc2ccccc2c1 | 2 | -4 | -27 | -5 | -0.81 | 2
CCOC(=O)CN1C(=O)S/C(=C/C=C/c2ccc(N(C)C)cc2)C1=O | 11 | 9 | 12 | -44 | x | 3
C=C(C)C1CC=C(C)/C(=N/NC(=O)COc2ccc(C)cc2)C1 (stereo not given) | 5 | x | -10 | -33 | 0.19 | 3
COCCN(C)C(=O)CC1C(=O)NCCN1CC(c1ccccc1)c1ccccc1 (stereo not given) | x | x | -9 | x | x | 1
COc1cc(S(=O)(=O)Nc2ccc(C)cc2)ccc1N=Cc1c(C)[nH]n(-c2ccccc2)c1=O | 2 | 4 | 0 | -37 | x | 6
Cc1ccc(-c2cc(NC(=O)CSc3n[nH]c(N)n3)n(-c3ccccc3)n2)cc1 | 7 | -2 | 6 | -31 | -0.14 | 0
CCCn1cnc2cc(NC(=O)c3cccs3)ccc21 | x | x | 21 | x | x | -1
CC/C(C)=N/Nc1cccc([N+](=O)[O-])c1 | 11 | -9 | 67* | 98* | x | 0
O=C1c2ccccc2C(=O)N1CCN1CCCCC1 | 8 | -9 | 66* | 2 | x | 1
COc1ccc(NC(=O)c2cccnc2Sc2ccccc2)c(OC)c1 | 9 | -1 | -22 | -21 | x | 3
CCO[C@H]1OC(C(=O)O)=C[C@@H](C(C)(C)C)[C@@H]1CCCO | x | x | x | x | 0.13 | x
O=C(O)CCOc1ccc2c(c1)OCCO2 | 2 | -7 | 12 | -44 | -7.6* | 1
O=S(=O)(c1ccc(Cl)c(Cl)c1)c1snnc1-c1ccccc1 | 19 | 9 | 84* | 32 | -0.49 | 7
CCOc1ccccc1/C=N/Nc1ccccc1[N+](=O)[O-] | 1 | 3 | -13 | -15 | -0.35 | 9.8*
CCOC(=O)N1C2=NC(C(=O)OC)=C(C(=O)OC)[C@@H]3N(C)c4ccc(OC)cc4[C@]23C[C@H]1C(=O)OC | x | x | x | x | 1.6* | x
COc1ccc2c(C=Nc3c(C)n(C)n(-c4ccccc4)c3=O)c(O)n(Cc3ccco3)c(=O)c2c1 | 18 | -1 | 6 | -14 | 4.2* | 3
Cc1ccc(Nc2nc(N)c([N+](=O)[O-])c(NCc3ccco3)n2)cc1C | 7 | -5 | 72* | -47 | x | 4
SMILES | Measles CPE | Yeast life ext | WT yeast gro inh | Yeast growth inh | hDAT+cocaine | RAM network inh
O=C(Nc1nc2ccccc2n1CCN1CCCCC1)c1ccco1 | 5 | -5 | -11 | -19 | 0.97* | 2
Cc1ccc(NC(=S)N2CCC(c3nc4ccccc4s3)CC2)cc1C | 29* | -25 | -2 | -12 | -0.076 | 2
CC(C)C(c1nnnn1C1CCCC1)N1CCc2ccccc21 (stereo not given) | 2 | -5 | 11 | -56 | 0.2 | 1
Cc1cccc(N2CCN(C(=O)c3ccc4ncsc4c3)CC2)c1C | 11 | -11 | 15 | 18 | 2.5* | 0
Cc1cc(C(=O)CN2C(=O)NC(C)(CC(C)C)C2=O)c(C)n1-c1ccc2c(c1)OCO2 (stereo not given) | 11 | 65* | 7 | -21 | x | 1
O=C(CN(CCc1ccccc1)C(=O)CNS(=O)(=O)c1ccc(F)cc1)NCC1CCCO1 (stereo not given) | 33* | -5 | 4 | -16 | 1.2 | 2
COC(=O)C1=C(Nc2ccc(C)cc2)C=C(C)C(C(=O)OC)C1c1ccc(OC)cc1 (stereo not given) | 9 | x | 70* | -36 | 1.6 | 4
COc1ccc(-n2cc3c(-c4cccc(Br)c4)nnc(C)c3n2)cc1 | 24 | -3 | 71 | -17 | x | 11*
CCOC(=O)c1cnc(SC)nc1Oc1cccc(NS(=O)(=O)c2ccc(F)cc2)c1 | 5 | 2 | -4 | -33 | 1.4 | 9.8*
CCn1ccc2cc(OC)ccc2c1=S | 6 | -27 | 1 | -25 | -1.6 | 1
Cc1ccc(Nc2nc(-c3c(C)nc4ncccn34)cs2)cc1 | 12 | -6 | -4 | -22 | -0.45 | 1
C=CCN1C(=O)/C(=C2/Sc3ccccc3N2C)SC1=Nc1ccccc1C | 51* | -10 | -6 | -38 | -0.58 | 6
Cc1cccc(-c2nc(C#N)c(NC3CCCCC3)o2)c1 | 43* | -8 | -9 | -24 | 0.85 | 0
COc1ccc2c(C(=O)CN3CCN(c4ccccc4)CC3)c[nH]c2c1 | 28* | -3 | -1 | 2 | 1.1 | 0
COc1ccccc1NC(=O)Nc1nnc(C(C)C)s1 | 55* | -8 | -4 | -12 | x | 0
COC(=O)COC(=O)c1ccccc1NC(=O)c1ccccc1 | 10 | -6 | 71* | -21 | x | 1
O=C(NNc1nc(-c2ccccc2)c2cc(Br)ccc2n1)c1ccc(S(=O)(=O)N2CCCCC2)cc1 | 47* | 2 | 5 | -47 | x | 5
CC(C)OC(=O)CSc1nc2c(c(C3CC=CCC3)c1C#N)CCC2 (stereo not given) | 14 | -8 | 8 | -23 | -0.0057 | 11*
CN(Cc1ccccc1)S(=O)(=O)c1ccc(C(=O)Nc2nnc(C3CC3)o2)cc1 | 10 | -12 | 74* | -35 | -0.58 | 4
O=C(Oc1cccc([N+](=O)[O-])c1)N1CCCCC1 | x | x | 1 | x | x | -1
CCOC(=O)c1sc(N=NC2=C(O)CC(C)(C)CC2=O)c(C(=O)OCC)c1C | x | x | -7 | x | x | 1
Cc1occc1-c1nnc(SCC(=O)NCCc2ccccc2)o1 | x | x | -9 | x | x | 0
Clc1cncc(Cl)c1NNc1c2ccccc2nc2ccccc12 | 3 | 5 | 83* | 28 | x | 0
COc1ccc(NC(=O)c2nc[nH]c2C(=O)N(C)Cc2ccccc2)cc1 | x | x | x | x | 0.52 | x
COc1ccc(CN(C)C(c2ccccc2)c2nnnn2-c2ccccc2C)c(OC)c1C (stereo not given) | 6 | 14 | 74* | -69 | 0.29 | 2
CN(C)c1ccc(NC(=O)CN2CCN(S(=O)(=O)c3cc(Cl)ccc3Cl)CC2)cc1 | 12 | -5 | -1 | -16 | 0.085 | 1
CC(=Nc1ccc(C)c(C)c1)C1=C(O)CSC1=O | 11 | -8 | 19 | -80 | -0.3 | 1
COC(=O)c1cc(C(=O)N2CCOCC2)cc([N+](=O)[O-])c1 | x | x | -5 | x | x | 2
